Data from ChEMBL document CHEMBL3244315, “Synthesis and antitumor properties of some isoindolylalkylphosphonium salts” (J Med Chem, 1978).

What was measured:
P388 [1] = assay: Antitumor activity against mouse P388 cells allografted in mouse at 3.13 mg/kg, ip; format: functional; details: route intraperitoneal
Method in brief: (§1)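 P-388 lymphocytic leukemia in mice, run by NCI Division of Cancer Treatment standard protocol. Drug given intraperitoneally once daily on days 1-9, dose in mg/kg, with H2O, H2O + Tween 80 or saline as vehicle. Read-out is T/C = treated/control mean or median survival time × 100, and ≥125% counts as significant. Active results were repeated in at least one more experiment.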

P388 [2] = assay: Antitumor activity against mouse P388 cells allografted in mouse at 25 mg/kg, ip; format: functional; details: route intraperitoneal; method in brief: as §1
P388 [3] = assay: Antitumor activity against mouse P388 cells allografted in mouse at 9 mg/kg, ip; format: functional; details: route intraperitoneal; method in brief: as §1
P388 [4] = assay: Antitumor activity against mouse P388 cells allografted in mouse at 6.25 mg/kg, ip; format: functional; details: route intraperitoneal; method in brief: as §1
P388 [5] = assay: Antitumor activity against mouse P388 cells allografted in mouse at 12.5 mg/kg, ip; format: functional; details: route intraperitoneal; method in brief: as §1
P388 [6] = assay: Antitumor activity against mouse P388 cells allografted in mouse at 6 mg/kg, ip; format: functional; details: route intraperitoneal; method in brief: as §1
Mus musculus = assay: Toxicity in mouse P388 cells allografted mouse at 25 mg/kg, ip; format: organism-based; design: dose 25 mg/kg, route intraperitoneal; details: in vivo
P388 [7] = assay: Antitumor activity against mouse P388 cells allografted in mouse at 18.8 mg/kg, ip; format: functional; details: route intraperitoneal; method in brief: as §1
P388 [8] = assay: Antitumor activity against mouse P388 cells allografted in mouse at 50 mg/kg, ip; format: functional; details: route intraperitoneal; method in brief: as §1
P388 [9] = assay: Antitumor activity against mouse P388 cells allografted in mouse at 100 mg/kg, ip; format: functional; details: route intraperitoneal; method in brief: as §1

SMILES: BrCC[P+](c1ccccc1)(c1ccccc1)c1ccccc1.[Br-]
- T/C (P388 [1]; dose 3.13 mg/kg): 127%

SMILES: O.O=C1c2ccc([N+](=O)[O-])cc2C(=O)N1CC[P+](c1ccccc1)(c1ccccc1)c1ccccc1.[Br-]
- T/C (P388 [2]): 107%

SMILES: O=C1c2ccccc2C(=O)N1CCCC[P+](c1ccccc1)(c1ccccc1)c1ccccc1.[Br-]
- T/C (P388 [3]): 121%

SMILES: Cc1ccc2c(c1)C(=O)N(CC[P+](c1ccccc1)(c1ccccc1)c1ccccc1)C2=O.[Br-]
- T/C (P388 [4]): 139%

SMILES: [Br-].c1ccc([P+](CCN2Cc3ccccc3C2)(c2ccccc2)c2ccccc2)cc1
- T/C (P388 [4]): 114%
- T/C (P388 [1]; dose 6.25 mg/kg, in the assay text read “at 6.25 mg/kg” for “at 3.13 mg/kg”): 114%

SMILES: O=C1c2ccccc2C(=O)N1CC[P+](c1ccccc1)(c1ccccc1)c1ccccc1.[Br-]
- T/C (P388 [5]): 160%

SMILES: O.O=C1c2ccccc2C(=O)N1CC[P+](c1ccc(Cl)cc1)(c1ccc(Cl)cc1)c1ccc(Cl)cc1.[Br-]
- T/C (P388 [4]): 110%

SMILES: O=C1c2ccccc2C(=O)N1CC[P+](C1CCCCC1)(C1CCCCC1)C1CCCCC1.[Br-]
- T/C (P388 [2]): 118%

SMILES: O=C1C=CC(=O)N1CC[P+](c1ccccc1)(c1ccccc1)c1ccccc1.[Br-]
- T/C (P388 [2]): 120%

SMILES: N#CCC[P+](CCC#N)(CCC#N)CCN1C(=O)c2ccccc2C1=O.O.[Br-]
- T/C (P388 [2]): 117%

SMILES: COc1ccc([P+](CCN2C(=O)c3ccccc3C2=O)(c2ccc(OC)cc2)c2ccc(OC)cc2)cc1.O.[Br-]
- T/C (P388 [6]): 134%

SMILES: O=C1c2ccccc2C(=O)N1CCP(=O)(c1ccccc1)c1ccccc1
- T/C (P388 [2]): 106%

SMILES: O.O=c1c2cc3c(=O)n(CC[P+](c4ccccc4)(c4ccccc4)c4ccccc4)c(=O)c3cc2c(=O)n1CC[P+](c1ccccc1)(c1ccccc1)c1ccccc1.[Br-].[Br-]
- Activity (Mus musculus): Toxic
- T/C (P388 [2]): 18%

SMILES: O=C1c2ccccc2C(=O)N1CC[P+](Cc1ccccc1)(Cc1ccccc1)Cc1ccccc1.[Br-]
- T/C (P388 [2]): 112%

SMILES: O.O=C1C2CC=CCC2C(=O)N1CC[P+](c1ccccc1)(c1ccccc1)c1ccccc1.[Br-] (stereo unspecified)
- T/C (P388 [2]): 115%

SMILES: O.O=C1c2ccccc2C(=O)N1C[P+](c1ccccc1)(c1ccccc1)c1ccccc1.[Br-]
- T/C (P388 [7]): 136%

SMILES: Cc1cccc2c1C(=O)N(CC[P+](c1ccccc1)(c1ccccc1)c1ccccc1)C2=O.[Br-]
- T/C (P388 [1]; dose 3.13 mg/kg): 140%

SMILES: Br.O.[Br-].c1ccc([P+](CCN2Cc3ccccc3C2)(c2ccccc2)c2ccccc2)cc1
- T/C (P388 [4]): 118%

SMILES: O.O=C1c2cccc([N+](=O)[O-])c2C(=O)N1CC[P+](c1ccccc1)(c1ccccc1)c1ccccc1.[Br-]
- T/C (P388 [8]): 109%

SMILES: O.O=C1c2ccccc2C(=O)N1CC[P+](c1ccccc1)(c1ccccc1)c1ccccc1.[Cl-]
- T/C (P388 [4]): 133%

SMILES: O.O=C1c2ccccc2C(=O)N1CCC[P+](c1ccccc1)(c1ccccc1)c1ccccc1.[Br-]
- T/C (P388 [5]): 151%

SMILES: COCC[P+](c1ccccc1)(c1ccccc1)c1ccccc1.[Br-]
- T/C (P388 [5]): 123%

SMILES: CCCC[P+](CCCC)(CCCC)CCN1C(=O)c2ccccc2C1=O.O.[Br-]
- T/C (P388 [9]): 116%

SMILES: Cc1ccc([P+](CCN2C(=O)c3ccccc3C2=O)(c2ccc(C)cc2)c2ccc(C)cc2)cc1.O.[Br-]
- T/C (P388 [4]): 134%
